Laboratory results reported in ChEMBL document CHEMBL1138658, “Novel 2-aminotetralin and 3-aminochroman derivatives as selective serotonin 5-HT7 receptor agonists and antagonists” (J Med Chem, 2004).

Columns and labels:
[1] = molecular target: 5-hydroxytryptamine receptor 2A (Rattus norvegicus, UniProt P14842); experiment: Inhibition of [3H]- Ketanserin binding to rat cortex 5-HT2A receptor
[2] = molecular target: T1, Adrenergic receptor alpha-1 (Rattus norvegicus, UniProt P15823+P23944+P43140); experiment: Inhibition of [3H]prazosin binding to rat cortex Alpha 1 receptor
T1 sequence (P15823 whole entry): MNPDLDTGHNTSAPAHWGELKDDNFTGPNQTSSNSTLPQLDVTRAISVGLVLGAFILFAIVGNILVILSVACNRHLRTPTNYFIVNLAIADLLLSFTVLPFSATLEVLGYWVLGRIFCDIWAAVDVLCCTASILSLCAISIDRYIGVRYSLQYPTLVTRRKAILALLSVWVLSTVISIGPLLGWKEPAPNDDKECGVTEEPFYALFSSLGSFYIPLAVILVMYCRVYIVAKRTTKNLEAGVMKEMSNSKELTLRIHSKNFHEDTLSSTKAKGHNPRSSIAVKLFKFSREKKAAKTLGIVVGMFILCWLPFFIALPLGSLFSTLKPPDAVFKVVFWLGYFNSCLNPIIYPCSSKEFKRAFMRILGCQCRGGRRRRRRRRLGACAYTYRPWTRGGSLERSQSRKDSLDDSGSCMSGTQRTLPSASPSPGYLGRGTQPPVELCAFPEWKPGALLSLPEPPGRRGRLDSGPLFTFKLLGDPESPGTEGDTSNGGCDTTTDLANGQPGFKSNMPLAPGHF
T1 sequence (P23944 whole entry): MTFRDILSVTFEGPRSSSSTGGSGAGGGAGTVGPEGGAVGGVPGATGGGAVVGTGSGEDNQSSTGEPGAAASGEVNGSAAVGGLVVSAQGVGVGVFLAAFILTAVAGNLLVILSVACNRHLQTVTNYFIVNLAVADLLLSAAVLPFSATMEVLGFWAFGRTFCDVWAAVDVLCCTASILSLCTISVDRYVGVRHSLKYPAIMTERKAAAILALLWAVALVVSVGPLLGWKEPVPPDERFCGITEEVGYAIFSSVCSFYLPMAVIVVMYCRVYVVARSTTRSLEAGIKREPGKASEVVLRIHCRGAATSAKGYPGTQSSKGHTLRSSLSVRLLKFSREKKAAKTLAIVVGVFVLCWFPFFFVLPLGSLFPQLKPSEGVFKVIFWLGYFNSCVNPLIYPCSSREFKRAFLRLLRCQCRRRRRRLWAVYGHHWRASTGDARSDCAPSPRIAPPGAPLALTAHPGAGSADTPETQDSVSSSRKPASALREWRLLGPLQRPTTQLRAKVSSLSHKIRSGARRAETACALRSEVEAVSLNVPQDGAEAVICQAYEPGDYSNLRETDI
T1 sequence (P43140 whole entry): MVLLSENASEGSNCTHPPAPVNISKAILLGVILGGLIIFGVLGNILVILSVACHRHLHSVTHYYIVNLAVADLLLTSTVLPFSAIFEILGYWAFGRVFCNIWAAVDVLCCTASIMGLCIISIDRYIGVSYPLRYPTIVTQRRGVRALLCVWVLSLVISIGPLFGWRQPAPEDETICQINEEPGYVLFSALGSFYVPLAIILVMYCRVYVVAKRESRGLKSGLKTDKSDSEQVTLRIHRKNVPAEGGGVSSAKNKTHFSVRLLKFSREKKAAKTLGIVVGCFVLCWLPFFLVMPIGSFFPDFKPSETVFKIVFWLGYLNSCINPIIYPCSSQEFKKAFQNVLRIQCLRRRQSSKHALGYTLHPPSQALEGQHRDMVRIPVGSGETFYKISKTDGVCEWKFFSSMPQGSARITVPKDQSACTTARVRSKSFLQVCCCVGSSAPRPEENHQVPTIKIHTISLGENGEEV

D(1A) dopamine receptor = D(1A) dopamine receptor (Rattus norvegicus, UniProt P18901); experiment: Inhibition of [3H]SCH-23390 binding to rat striatum Dopamine receptor 1; type: tissue-based
Sequence of D(1A) dopamine receptor (P18901 whole entry): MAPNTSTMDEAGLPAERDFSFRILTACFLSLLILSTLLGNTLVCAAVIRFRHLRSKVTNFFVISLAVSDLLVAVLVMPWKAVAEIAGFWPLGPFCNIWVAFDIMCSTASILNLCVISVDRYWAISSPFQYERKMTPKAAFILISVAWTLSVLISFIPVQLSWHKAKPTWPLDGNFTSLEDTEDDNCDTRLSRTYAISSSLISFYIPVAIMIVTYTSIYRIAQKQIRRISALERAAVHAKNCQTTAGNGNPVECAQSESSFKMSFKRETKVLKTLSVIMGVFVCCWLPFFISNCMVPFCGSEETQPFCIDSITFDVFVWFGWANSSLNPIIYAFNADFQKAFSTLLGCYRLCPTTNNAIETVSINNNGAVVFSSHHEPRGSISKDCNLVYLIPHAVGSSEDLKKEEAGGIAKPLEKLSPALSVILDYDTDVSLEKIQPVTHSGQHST

Adrenergic receptor beta = Adrenergic receptor beta (Rattus norvegicus, UniProt P18090+P10608+P26255); experiment: Inhibition of [3H]DHA binding to rat cortex Beta receptor
[3] = molecular target: 5-hydroxytryptamine receptor 7 (Rattus norvegicus) (UniProt P32305); experiment: Stimulation of cAMP production in CHO cells expressing rat 5-hydroxytryptamine 7 receptor; type: functional, cell-based
Sequence of 5-hydroxytryptamine receptor 7 (Rattus norvegicus) (P32305 whole entry): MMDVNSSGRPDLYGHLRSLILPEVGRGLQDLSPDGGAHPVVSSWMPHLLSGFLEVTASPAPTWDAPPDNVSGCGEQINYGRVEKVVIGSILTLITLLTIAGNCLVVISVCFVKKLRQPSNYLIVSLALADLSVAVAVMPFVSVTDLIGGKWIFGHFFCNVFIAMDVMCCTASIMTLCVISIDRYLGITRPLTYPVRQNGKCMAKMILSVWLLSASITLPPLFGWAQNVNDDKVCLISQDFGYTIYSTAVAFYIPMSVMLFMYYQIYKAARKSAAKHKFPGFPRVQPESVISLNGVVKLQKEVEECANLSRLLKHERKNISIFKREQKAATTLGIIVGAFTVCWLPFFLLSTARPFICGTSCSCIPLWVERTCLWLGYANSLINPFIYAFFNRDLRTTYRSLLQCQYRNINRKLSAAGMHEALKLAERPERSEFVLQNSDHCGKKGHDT
Outline: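 cAMP production in CHO cells expressing rat 5-HT7 receptor. Efficacy is expressed as percent of the 5-HT-stimulated production.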

[4] = molecular target: T2, 5-hydroxytryptamine receptor 7 (Rattus norvegicus, UniProt P32305); experiment: Inhibition of [3H]5-HT binding to rat 5-HT7 receptor
T2 sequence (P32305 whole entry): as above
Outline: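 Displacement of [3H]-5-HT from rat 5-HT7 receptor expressed in CHO or Sf9 cells.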

[5] = molecular target: T2, 5-hydroxytryptamine receptor 7; experiment: Inhibition of [3H]-5-HT binding to rat 5-hydroxytryptamine 7 receptor
Outline: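 Rat 5-HT7 receptor expressed in CHO or Sf9 cells; [3H]-5-HT radioligand displacement.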

[6] = molecular target: T3, 5-hydroxytryptamine receptor 1A (Rattus norvegicus, UniProt P19327); experiment: Inhibition of [3H]8-OH-DPAT binding to rat 5-hydroxytryptamine 1A receptor
T3 sequence (P19327 whole entry): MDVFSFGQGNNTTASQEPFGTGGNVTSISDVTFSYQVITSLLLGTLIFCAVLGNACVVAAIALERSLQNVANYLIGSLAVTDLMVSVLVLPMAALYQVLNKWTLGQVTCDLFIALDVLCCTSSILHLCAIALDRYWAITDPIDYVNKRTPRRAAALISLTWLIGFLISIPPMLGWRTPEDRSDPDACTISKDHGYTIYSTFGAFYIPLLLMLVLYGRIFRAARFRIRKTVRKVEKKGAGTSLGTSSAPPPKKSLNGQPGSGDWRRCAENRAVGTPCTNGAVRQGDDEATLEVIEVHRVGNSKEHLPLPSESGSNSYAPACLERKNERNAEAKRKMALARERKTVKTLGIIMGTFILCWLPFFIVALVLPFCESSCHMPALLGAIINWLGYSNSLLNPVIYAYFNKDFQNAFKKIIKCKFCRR
Outline: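 Radioligand [3H]-8-OH-DPAT; receptor source either CHO cells expressing human 5-HT1A or rat hippocampal cells.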

[7] = molecular target: T4, 5-hydroxytryptamine receptor 1A (Homo sapiens, UniProt P08908); experiment: Inhibition of [3H]8-OH-DPAT binding to human 5-HT1A receptor
T4 sequence (P08908 whole entry): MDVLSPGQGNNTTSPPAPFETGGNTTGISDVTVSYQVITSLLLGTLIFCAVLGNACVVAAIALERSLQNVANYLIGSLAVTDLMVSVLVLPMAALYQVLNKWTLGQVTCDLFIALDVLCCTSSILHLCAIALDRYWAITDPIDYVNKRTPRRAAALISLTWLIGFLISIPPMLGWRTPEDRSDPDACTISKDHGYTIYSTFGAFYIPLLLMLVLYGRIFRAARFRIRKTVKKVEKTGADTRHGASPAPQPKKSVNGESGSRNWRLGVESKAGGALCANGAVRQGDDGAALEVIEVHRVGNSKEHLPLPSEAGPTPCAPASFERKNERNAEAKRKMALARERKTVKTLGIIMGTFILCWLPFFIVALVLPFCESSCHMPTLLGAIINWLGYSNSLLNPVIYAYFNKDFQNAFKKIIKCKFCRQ
Outline: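 Human 5-HT1A receptor expressed in CHO cells, labelled with [3H]-8-OH-DPAT.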

Sequence of 5-hydroxytryptamine receptor 2A (P14842 whole entry): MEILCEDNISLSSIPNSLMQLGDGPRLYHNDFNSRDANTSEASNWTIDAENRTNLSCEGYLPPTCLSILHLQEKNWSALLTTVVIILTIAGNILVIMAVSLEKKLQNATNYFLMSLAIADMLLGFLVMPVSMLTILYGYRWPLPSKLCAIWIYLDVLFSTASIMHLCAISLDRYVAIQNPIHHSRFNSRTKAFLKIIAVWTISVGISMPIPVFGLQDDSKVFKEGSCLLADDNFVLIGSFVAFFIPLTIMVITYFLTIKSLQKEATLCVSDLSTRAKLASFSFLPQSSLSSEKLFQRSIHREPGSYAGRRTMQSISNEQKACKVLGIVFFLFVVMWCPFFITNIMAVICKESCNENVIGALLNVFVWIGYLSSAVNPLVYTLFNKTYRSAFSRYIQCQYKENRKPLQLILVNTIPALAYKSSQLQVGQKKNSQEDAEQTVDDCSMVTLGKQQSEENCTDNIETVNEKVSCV

| Compound | Ki [1] [nM] | Ki [2] [nM] | Ki (D(1A) dopamine receptor) [nM] | Ki (Adrenergic receptor beta) [nM] | Efficacy [3] [%] | Ki [4] [nM] | Ki [5] [nM] | Ki [6] [nM] | Ki [7] [nM] |
| --- | --- | --- | --- | --- | --- | --- | --- | --- | --- |
| COc1cccc(OC)c1-c1cccc2c1CC[C@H](N(C)C)C2 | 1340 | 3670 | > 1000 | > 1000 | < 10 | 2.55 | 2.55 | 1420 | 1420 |
| CCCN(CCC)[C@H]1CCc2c(cccc2-c2c(OC)cccc2OC)C1 | 1450 | > 1000 | > 1000 | > 1000 | 100 | 7.9 | 7.9 | 347 | 347 |
